# ASAP1 GAP inh: blocks human ASAP1-stimulated Arf1 GTP hydrolysis; GDP FP detection; 360,000 compounds, 0.19% hits; inhibition, % at 16.5 µM; Q9ULH1; in the data active means inhibition above about 25%;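 further: 0% = vehicle with enzyme and substrate and 100% = no enzyme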
# IMP-1 inh-1: blocks Pseudomonas aeruginosa IMP-1 metallo-beta-lactamase; 290,000 compounds, 0.45% hits; purified IMP-1, nitrocefin hydrolysis, epi-absorbance fluorescence; inhibition, % at 5.6 µM;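 active means inhibition above the mean plus 3 SD of all compounds in the same screening run, cut at about 4.5% in these data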;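 further: 0% = IMP-1 with DMSO and 100% = DMSO wells lacking enzyme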
#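 Assay system: purified recombinant IMP-1 beta-lactamase. Input: IMP-1 0.2 nM before substrate addition. Buffer or medium: Zinc- and detergent-supplemented HEPES buffer, pH 7.1. Schedule: 25 °C, 15 min preincubation, 25 min reaction. Signal: Epi-absorbance fluorescence, 480 nm excitation, 530 nm emission. Evaluation: percent inhibition from optical density relative to buffer-blank wells.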
# VIM-2 inhibitor: inhibitors of Pseudomonas aeruginosa VIM-2 metallo-beta-lactamase | inhibition, % at 5.6 µM | AID 1527 | 290,000 compounds, 0.89% hits | purified VIM-2, nitrocefin hydrolysis, epi-absorbance fluorescence;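 active means inhibition above the mean of all tested compounds plus 3 SD, cutoff set per screening run, cut at about 7.5% in these data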;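 further: red hydrolysis product quenches plate fluorescence so inhibitors raise well fluorescence; 0% = enzyme with DMSO and 100% = DMSO without enzyme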
# PHOSPHO1 block: blocks human PHOSPHO1 phosphatase activity | recombinant PHOSPHO1, absorbance phosphatase assay | inhibition, % at 13.3 µM | 290,000 compounds, 1.1% hits; in the data active means inhibition above about 60%
# Target sequence (Q8TCT1 whole entry, looked up): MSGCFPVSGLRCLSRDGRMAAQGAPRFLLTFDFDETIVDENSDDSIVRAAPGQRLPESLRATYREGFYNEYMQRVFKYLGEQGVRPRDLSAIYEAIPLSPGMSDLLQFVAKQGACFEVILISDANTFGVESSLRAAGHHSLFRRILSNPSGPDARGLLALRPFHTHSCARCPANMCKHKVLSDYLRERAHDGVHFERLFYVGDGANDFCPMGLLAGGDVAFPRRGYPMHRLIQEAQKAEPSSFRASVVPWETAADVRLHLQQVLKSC
# ARFGAP1 inhibitor: inhibits rat ARF GTPase activating protein 1. inhibition, % at 16.5 µM. Arfgap1-stimulated ARF1 GTP hydrolysis, GDP FP detection. Q62848. 360,000 compounds, 0.26% hits;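 active means inhibition above a per-plate limit, mean inhibition of low control wells plus 3 SD, cut at about 25% in these data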;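 further: 0% = DMSO wells with enzyme and 100% = wells lacking Arfgap1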
#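 Replicates: Single well per compound | Assay system: Truncated rat Arfgap1 GAP domain | Control set: No-Arfgap1 wells (100%) versus DMSO full-reaction wells (0%) | Times: Enzyme reaction 120 min at 25 °C after 20 min preincubation | Reagent: Human ARF1(Δ1-17)-GTP substrate | Measured by: Tracer-displacement fluorescence polarization with EDTA stop, 620/688 nm | Measure: Percent inhibition of Arfgap1-stimulated GTP hydrolysis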
# Calb FLC: C. albicans growth modulation with fluconazole | C. albicans CaCi-2 + fluconazole, Alamar Blue growth, 48 h | growth inhibition, % (concentration not given with the values) | 300,000 compounds, 0.57% hits | AID 1979;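 active means growth inhibition above about 58% in most replicates, limit read from the data, passing the limit was not always enough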;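 further: all wells also contain fluconazole at 8 µg/ml as a sub-toxic cotreatment; 0% = median of DMSO wells and 100% = median of geldanamycin control wells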
# IMP-1 inh-2: IMP-1 inhibition, counter-screen for VIM-2 inhibitors. shares compounds with VIM-2 inhibitor. purified IMP-1, nitrocefin hydrolysis, epi-absorbance fluorescence. inhibition, % at 5.6 µM. 1,300 tested, under 10 active. AID 1856; call rule not given here;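 further: 0% = enzyme with vehicle and 100% = vehicle without enzyme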
# VIM-2 FRET inh: counter-screen for VIM-2 inhibitors: epi-absorbance artifacts via FRET; shares compounds with VIM-2 inhibitor; purified VIM-2, CCF2 FRET substrate hydrolysis; inhibition, % at 5.6 µM; 1,300 compounds, 23% hits;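 active means inhibition above the mean of all tested compounds plus 3 SD, cut at about 19% in these data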;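 further: 0% = VIM-2 plus DMSO and 100% = no enzyme wells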
# TEM-1 counter: TEM-1 inhibition, counter-screen for VIM-2 inhibitors | Purified TEM-1, nitrocefin hydrolysis, epi-absorbance fluorescence | 1,300 compounds, 3% hits | inhibition, % at 5.6 µM | AID 1866 | shares compounds with VIM-2 inhibitor;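 active means inhibition above that campaign's mean inhibition plus 3 SD, cut at about 0.46% in these data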;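 further: 0% = TEM-1 with DMSO and 100% = TEM-1 with 100 µM potassium clavulanate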
# Target sequence (P62593 whole entry, looked up): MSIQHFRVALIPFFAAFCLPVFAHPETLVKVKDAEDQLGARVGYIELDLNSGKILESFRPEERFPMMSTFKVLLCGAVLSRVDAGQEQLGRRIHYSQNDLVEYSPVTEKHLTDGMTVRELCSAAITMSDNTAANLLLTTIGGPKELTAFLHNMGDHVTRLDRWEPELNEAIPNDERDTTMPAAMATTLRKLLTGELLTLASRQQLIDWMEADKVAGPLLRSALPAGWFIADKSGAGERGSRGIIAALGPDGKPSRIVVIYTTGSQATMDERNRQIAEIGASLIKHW
# VIM-2 inh conf: confirmation of P. aeruginosa VIM-2 metallo-beta-lactamase inhibitors; AID 2187; shares compounds with VIM-2 inhibitor; purified VIM-2, nitrocefin hydrolysis, epi-absorbance; 1,300 compounds, 96% hits; inhibition, % at 5.6 µM;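 active means inhibition of the VIM-2 beta-lactamase enzyme above about 11% from the earlier first-round screen, limit read from the data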;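 further: 0% = VIM-2 with DMSO and 100% = buffer wells without enzyme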
# Active calls of the source: *; nt = no result given. Hits are enriched below; roughly 2.6% of the tested compounds scored in any of these assays.
SMILES,ASAP1 GAP inh,IMP-1 inh-1,VIM-2 inhibitor,PHOSPHO1 block,ARFGAP1 inhibitor,Calb FLC,IMP-1 inh-2,VIM-2 FRET inh,TEM-1 counter,VIM-2 inh conf
CC(=O)O[C@@H]1C=C[C@@H](C#Cc2ccc(C(C)(C)C)cc2)O[C@@H]1COC(=O)NC(C)C,1,nt,nt,nt,-6,nt,nt,nt,nt,nt
O=C(Nc1ccccc1)N1c2ccccc2SC1c1ccco1 (configuration not stated),16,nt,nt,nt,2,nt,nt,nt,nt,nt
CCc1c(C)c(C#N)c2nc3ccccc3n2c1NC,-5,-3,14*,42,2,7,-4,1,-7,21*
O=C(NCCc1ccccc1Cl)[C@@H]1CCCN1C(=O)[C@@H](NS(=O)(=O)c1ccc(F)cc1F)C1CCCCC1,13,nt,nt,nt,4,nt,nt,nt,nt,nt
C=CCNc1nc(-c2sc(NC(=O)C(C)(C)C)nc2C)c(-n2cc(-c3ccccc3)nn2)s1,-3,nt,nt,nt,14,nt,nt,nt,nt,nt
Cc1ccc(NC2=C/C(=N\S(=O)(=O)c3cccs3)c3ccccc3C2=O)c(C)c1,nt,-4,-4,29,nt,-1,nt,nt,nt,nt
Cc1cc(Cl)n2c(nc3ccccc32)c1C#N,0,-3,20*,24,-1,94*,-3,-8,-7,34*
Cc1cc(NC(=O)Cc2ccccc2)nc2c1c(=O)oc1ccccc12,0,-4,-1,34,-7,-4,nt,nt,nt,nt
CC(=O)c1c(Cl)nc2cccc3c2c1-c1ccccc1C3=O,7,-2,20*,19,0,2,-1,0,0,31*
COc1cc(CCC(C)=O)ccc1OC(=O)c1c(-c2c(F)cccc2Cl)noc1C,11,nt,nt,nt,16,nt,nt,nt,nt,nt
CSc1nnc2c3cc(F)ccc3n(C)c2n1,3,-3,14*,19,10,0,-2,0,-4,24*
CC(=O)N1CCN(S(=O)(=O)c2ccc(C)cc2)C1c1ccc(N(C)C)cc1 (configuration not stated),-9,-3,31*,-3,9,20,-3,51*,-4,37*
CCc1cc(=O)oc2cc(C)cc(OC(C)C(=O)NCCCn3ccnc3)c12 (configuration not stated),-16,-3,36*,27,1,-1,-3,-9,-4,49*
CCC(CC)C1C(C#N)=C(N)Oc2cc(C)oc(=O)c21 (configuration not stated),-2,-1,-4,4,4,21,nt,nt,nt,nt
Cc1c(OC(C)C(=O)NCCCN2CCOCC2)ccc2c1oc(=O)c1ccccc12 (configuration not stated),-4,-1,19*,20,1,-3,-3,2,-11,29*
C[n+]1cccc(/C=N/Nc2nc(Cl)c(C#N)c(Cl)c2Cl)c1,-1,-3,41*,16,-6,13,-3,32*,-6,57*
CCN1CCN(c2ccc(NC(=O)c3cccc(N4CCCC4=O)c3)cc2)CC1,2,-2,17*,45,-10,-8,-3,-3,-4,22*
COc1ccc(C2=Nn3c(nnc3-c3ccncc3)SC2)cc1OC,-3,1,64*,23,4,0,-2,0,-4,75*
COc1ccc(CCn2c(=N)c(C(=O)NCC3CCCO3)cc3c(=O)n4ccccc4nc32)cc1OC (configuration not stated),1,-2,14*,29,-1,-6,-2,-1,-5,21*
O=C(C(=O)N1CCN(C(=O)C2CCCC2)CC1)c1cccc(C(F)(F)F)c1,12,nt,nt,nt,-1,nt,nt,nt,nt,nt
CC(=O)Nc1ccc(NC(=O)c2ccccc2Nc2ccccc2)cc1,22,-1,-3,24,8,4,nt,nt,nt,nt
O=C(Nc1nc(-c2ccccc2)cs1)c1ccc2c(c1)S(=O)(=O)c1ccccc1C2=O,0,-4,-1,-7,-14,-10,nt,nt,nt,nt
CCOC(=O)C1CCCN(C(=O)c2ccc(SC(F)(F)F)cc2)CC1 (configuration not stated),-6,nt,nt,nt,20,nt,nt,nt,nt,nt

# Screens deposited in PubChem BioAssay by several laboratories.
